RanGTP-Impb inh: inhibitors of RanGTP-importin-beta interaction, primary screen, biochemical, FRET, CFP-Ran, YFP-importin-beta, homogeneous; cell-free CFP-Ran/YFP-importin-beta FRET ratio; inhibition, % (concentration not given with the values); actives 1.1% (n = 300,000);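 active = more than half of the replicate wells show a fall in the fluorescence ratio signal beyond about 16%, limit read from the data, passing the limit was not always enough; inconclusive = exactly half of the replicate wells pass the set limit; inactive = fewer than half of replicates pass the limit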;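 note: 0% = DMSO wells and 100% = Ran loaded with GDP instead of GTP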
Runt-CBFb FRET: blocks binding of human RUNX1 Runt domain to CBFb; Cerulean-Runt/Venus-CBFb FRET ratio 530/480, 1 h; inhibition, % at 20 µM; Q01196+Q13951; actives 0.46% (n = 220,000); AID 1496;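 active = inhibition over about 50% at 20 µM in the single-dose screen, limit read from the data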;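 note: 0% = DMSO wells and 100% = excess unlabeled CBFb competitor control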
Target sequence (Q01196 whole entry, looked up, the tested form may be a part): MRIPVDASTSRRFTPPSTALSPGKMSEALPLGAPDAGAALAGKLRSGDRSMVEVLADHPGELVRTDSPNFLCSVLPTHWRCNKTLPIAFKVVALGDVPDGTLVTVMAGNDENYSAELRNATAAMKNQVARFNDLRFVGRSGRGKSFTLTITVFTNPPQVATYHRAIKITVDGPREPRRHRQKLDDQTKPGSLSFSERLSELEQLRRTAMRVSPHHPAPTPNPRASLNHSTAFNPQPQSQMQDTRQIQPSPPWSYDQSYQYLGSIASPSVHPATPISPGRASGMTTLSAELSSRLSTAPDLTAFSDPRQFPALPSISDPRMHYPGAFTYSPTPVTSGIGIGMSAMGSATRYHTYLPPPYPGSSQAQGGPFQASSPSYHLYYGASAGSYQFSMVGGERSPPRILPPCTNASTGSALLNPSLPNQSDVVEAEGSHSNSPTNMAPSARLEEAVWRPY
Target sequence (Q13951 whole entry, looked up, the tested form may be a part): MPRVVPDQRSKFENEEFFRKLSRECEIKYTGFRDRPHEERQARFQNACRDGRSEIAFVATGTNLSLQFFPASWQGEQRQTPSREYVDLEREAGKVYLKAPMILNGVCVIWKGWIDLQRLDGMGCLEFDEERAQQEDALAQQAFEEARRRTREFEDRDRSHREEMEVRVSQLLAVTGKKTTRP
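Schedule: protein complex preformed 1 h, compound exposure 1 h, room temperature, dark; test system: Cerulean-labeled Runt domain protein; amount: 100 nM per protein; buffer or medium: Tris 50 mM pH 7.5, KCl, K2SO4, 0.01% BSA; read-out: loss of energy transfer signal; detection: FRET fluorescence; controls: 5 µM unlabeled CBFb as full-inhibition high control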
VIM-2 inh: inhibitors of Pseudomonas aeruginosa VIM-2 metallo-beta-lactamase; purified VIM-2, nitrocefin hydrolysis, epi-absorbance fluorescence; actives 0.89% (n = 290,000); inhibition, % at 5.6 µM;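 active = inhibition above the mean of all tested compounds plus 3 SD, cutoff set per screening run, cut at about 7.5% in these data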;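 note: red hydrolysis product quenches plate fluorescence so inhibitors raise well fluorescence; 0% = enzyme with DMSO and 100% = DMSO without enzyme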
IMP-1 inh-1: inhibitors of Pseudomonas aeruginosa IMP-1 metallo-beta-lactamase; actives 0.45% (n = 290,000); AID 1556; inhibition, % at 5.6 µM; purified IMP-1, nitrocefin hydrolysis, epi-absorbance fluorescence;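 active = inhibition above the mean plus 3 SD of all compounds in the same screening run, cut at about 4.5% in these data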;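 note: 0% = IMP-1 with DMSO and 100% = DMSO wells lacking enzyme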
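Test system: recombinant IMP-1 enzyme, purified / Medium: HEPES buffer pH 7.1 with ZnSO4 and Brij 35 / Doses: single dose, 5.6 µM / Times: 25 °C, 15 min preincubation, 25 min reaction / Detection: Epi-absorbance via hydrolysed-nitrocefin quenching of white-plate fluorescence, 480/530 nm, EDTA stop / Evaluation: percent inhibition from optical density relative to buffer-blank wells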
Runt-SMMHC FRET: blocks binding of human RUNX1 Runt domain to CBFb-SMMHC; Cerulean-Runt/Venus-CBFb-SMMHC FRET ratio 530/480, 1 h; inhibition, % at 20 µM; actives 0.74% (n = 220,000);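 active = mean inhibition across duplicate retests at 20 µM reaching about 50%, limit read from the data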;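 note: 0% = DMSO wells and 100% = wells with excess untagged CBFb-SMMHC; inhibitors lower the FRET ratio by blocking Runt binding to CBFb-SMMHC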
Runt-CBFb TRFRET: disrupts human RUNX1 Runt domain binding to CBFb; actives 20% (n = 480); inhibition, % at 20 µM; AID 1502; TR-FRET RUNX1 Runt domain-CBFb binding; shares compounds with Runt-CBFb FRET; in the data active = inhibition above about 40%
IMP-1 inh-2: selectivity counter-screen for VIM-2 inhibitors: IMP-1 metallo-beta-lactamase inhibitors; 1,300 tested, under 10 active; inhibition, % at 5.6 µM; shares compounds with VIM-2 inh; purified IMP-1, nitrocefin hydrolysis, epi-absorbance fluorescence; call rule not given here;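 note: 0% = enzyme with vehicle and 100% = vehicle without enzyme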
VIM-2 FRET ctr: VIM-2 FRET inhibition, artifact counter-screen; shares compounds with VIM-2 inh; purified VIM-2, CCF2 FRET substrate hydrolysis; inhibition, % at 5.6 µM; actives 23% (n = 1,300);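 active = inhibition above the mean of all tested compounds plus 3 SD, cut at about 19% in these data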;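 note: 0% = VIM-2 plus DMSO and 100% = no enzyme wells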
TEM-1 counter-1: blocks E. coli TEM-1 beta-lactamase in VIM-2 selectivity screen | shares compounds with VIM-2 inh | Purified TEM-1, nitrocefin hydrolysis, epi-absorbance fluorescence | inhibition, % at 5.6 µM | actives 3% (n = 1,300);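 active = inhibition above that campaign's mean inhibition plus 3 SD, cut at about 0.46% in these data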;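 note: 0% = TEM-1 with DMSO and 100% = TEM-1 with 100 µM potassium clavulanate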
VIM-2 inh conf: confirmation of P. aeruginosa VIM-2 metallo-beta-lactamase inhibitors | shares compounds with VIM-2 inh | purified VIM-2, nitrocefin hydrolysis, epi-absorbance | inhibition, % at 5.6 µM | actives 96% (n = 1,300);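 active = inhibition of the VIM-2 beta-lactamase enzyme above about 11% from the earlier first-round screen, limit read from the data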;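 note: 0% = VIM-2 with DMSO and 100% = buffer wells without enzyme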
VIM-2 inh confirm: VIM-2 inhibition, confirmation assay | shares compounds with IMP-1 inh-1 | purified VIM-2 enzyme, nitrocefin absorbance | inhibition, % at 5.6 µM | actives 73% (n = 200) | AID 1860; in the data active = inhibition above about 8%;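 note: 0% = enzyme with vehicle and 100% = no enzyme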
TEM-1 counter-2: blocks E. coli TEM-1 beta-lactamase, VIM-2 IMP-1 counter-screen. inhibition, % at 5.6 µM. shares compounds with IMP-1 inh-1. actives 50% (n = 200). nitrocefin absorbance inhibition; in the data active = inhibition above about 0.66%
IMP-1 inh conf: confirmation of P. aeruginosa IMP-1 metallo-beta-lactamase inhibitors. actives 60% (n = 200). purified IMP-1 enzyme, absorbance substrate hydrolysis. shares compounds with IMP-1 inh-1. inhibition, % at 5.6 µM; in the data active = inhibition above about 4.9%;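 note: 0% = enzyme with vehicle and 100% = vehicle without enzyme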
YIC counter: counter-screen for RanGTP-importin-beta inhibitors: YIC FRET probe; shares compounds with RanGTP-Impb inh; Purified YIC probe, intramolecular FRET ratio YFP/CFP; IC50, µM; actives 40% (n = 1,000); AID 435026;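 active = fitted half-maximal inhibitory concentration no more than tenfold above the top dose tested; inconclusive = flat fit with 30 to 70% activity, or poor fit; inactive = half-maximal concentration beyond tenfold above the top dose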
* hit, by the source's call. Only some compounds are listed: those with a hit (about 2.6% of all), similar ones and a draw of the others.

Results for O=c1[nH]c2ccccc2c(O)c1O ?
RanGTP-Impb inh: 1; Runt-CBFb FRET: 59*; VIM-2 inh: -3; IMP-1 inh-1: -3; Runt-SMMHC FRET: 57*; Runt-CBFb TRFRET: 39

How did COc1ccc(C(=O)C2CCCN(C(=O)c3cc(C4CC4)[nH]n3)C2)c(C)c1 (stereo not given) do in these assays?
RanGTP-Impb inh: 3; VIM-2 inh: -2; IMP-1 inh-1: -4

What do the screens show for `Cc1ccc(N=Cc2cc3c(cc2O)OC(N)=C(C#N)C3c2ccccc2)cc1` (stereo not given)?
RanGTP-Impb inh: 43*; Runt-CBFb FRET: 79*; VIM-2 inh: -2; IMP-1 inh-1: -3; Runt-SMMHC FRET: 117*; Runt-CBFb TRFRET: 4; YIC counter: >50

How did C#CCOCCOCCOCCNc1nc(N2CCN(C(=O)[C@H]([C@@H](C)CC)n3cc([C@@H](N)CC(C)C)nn3)CC2)nc(N2CCN(C(=O)[C@H](Cc3cc4ccccc4[nH]3)n3cc([C@@H](N)CC(C)C)nn3)CC2)n1 do in these assays?
RanGTP-Impb inh: 4; Runt-CBFb FRET: 4; Runt-SMMHC FRET: 2

Results for CCC1CCCCN1C(=O)CCS(=O)(=O)c1ccccc1 (stereo not given) ?
RanGTP-Impb inh: 1; VIM-2 inh: -3; IMP-1 inh-1: -3

Results for C=CCn1c(N)c(C(=O)OC(C)CC)c2nc3ccccc3nc21 (stereo not given) ?
RanGTP-Impb inh: 35*; Runt-CBFb FRET: 66*; VIM-2 inh: -2; IMP-1 inh-1: -2; Runt-SMMHC FRET: 123*; Runt-CBFb TRFRET: 28; YIC counter: 22*

What do the screens show for `COc1ccccc1/C=N/n1c(N)c(C(=O)NC2CCCCC2)c2nc3ccccc3nc21`?
Runt-CBFb FRET: -1; VIM-2 inh: -5; IMP-1 inh-1: -2; Runt-SMMHC FRET: -4

How did CCn1nc(NC(=O)c2ccccn2)c2cc3cccc(C)c3nc21 do in these assays?
RanGTP-Impb inh: 38*; Runt-CBFb FRET: 60*; VIM-2 inh: -5; IMP-1 inh-1: -4; Runt-SMMHC FRET: 39; Runt-CBFb TRFRET: -17; YIC counter: 0.86*

Results for Cc1nc2ccc(S(=O)(=O)Nc3ccc(-c4nc5cccnc5s4)cc3)cc2s1 ?
RanGTP-Impb inh: 21*; Runt-CBFb FRET: 74*; VIM-2 inh: 1; IMP-1 inh-1: -1; Runt-CBFb TRFRET: 86*; YIC counter: 39*

How did O=C1OC(c2ccccc2)=N/C1=C\C=C\c1ccccc1[N+](=O)[O-] do in these assays?
RanGTP-Impb inh: 2; Runt-CBFb FRET: 74*; VIM-2 inh: 16*; IMP-1 inh-1: 3; Runt-SMMHC FRET: 67; Runt-CBFb TRFRET: 32; IMP-1 inh-2: -2; VIM-2 FRET ctr: 30*; TEM-1 counter-1: -2; VIM-2 inh conf: 9.9*

Results for COC(=O)C1=C(C)NC2=C(C(=O)CCC2)C1c1cccc(C)n1 (stereo not given) ?
RanGTP-Impb inh: 19*; Runt-CBFb FRET: 60*; VIM-2 inh: -1; IMP-1 inh-1: 0; Runt-SMMHC FRET: 132*; Runt-CBFb TRFRET: 4; YIC counter: 31*

Results for N=c1c(C(=O)NCc2ccc3c(c2)OCO3)cc2c(=O)n3ccccc3nc2n1CC1CCCO1 (stereo not given) ?
RanGTP-Impb inh: -13; VIM-2 inh: -1; IMP-1 inh-1: -3

What do the screens show for `Cn1c(N)c(C(=O)COC(=O)c2ccc([N+](=O)[O-])o2)c(=O)n(C)c1=O`?
RanGTP-Impb inh: 1; Runt-CBFb FRET: -1; VIM-2 inh: -2; IMP-1 inh-1: -2; Runt-SMMHC FRET: 2

How did COc1ccc(-c2c(C)sc(NC(=O)c3ccnn3C)c2C#N)cc1 do in these assays?
RanGTP-Impb inh: 25*; Runt-CBFb FRET: 57*; VIM-2 inh: -1; IMP-1 inh-1: -2; Runt-SMMHC FRET: 18; Runt-CBFb TRFRET: -52; YIC counter: >50

How did Cc1c(C(=O)N(C)Cc2cccc(F)c2)oc2c(Cl)cccc12 do in these assays?
RanGTP-Impb inh: 1; VIM-2 inh: -4; IMP-1 inh-1: -3

What do the screens show for `O=C(Oc1c(Br)cc(C(=S)N2CCOCC2)cc1Br)c1ccc(Cl)cc1`?
RanGTP-Impb inh: 17*; Runt-CBFb FRET: 50*; VIM-2 inh: 1; IMP-1 inh-1: 0; Runt-SMMHC FRET: 24; Runt-CBFb TRFRET: -11; YIC counter: >50

Results for Cn1cc(C=O)c2cc(F)ccc21 ?
RanGTP-Impb inh: -4; Runt-CBFb FRET: 1; VIM-2 inh: 1; IMP-1 inh-1: 1; Runt-SMMHC FRET: -6

Results for Cc1ccc(S(=O)(=O)c2c(N)n(Cc3ccco3)c3nc4ccccc4nc23)cc1 ?
RanGTP-Impb inh: inconclusive; Runt-CBFb FRET: 45; VIM-2 inh: 2; IMP-1 inh-1: 2

What do the screens show for `COc1cccc(-n2c(N)c(C(=O)Nc3c(C)n(C)n(-c4ccccc4)c3=O)c3nc4ccccc4nc32)c1`?
RanGTP-Impb inh: -4; Runt-CBFb FRET: 10; VIM-2 inh: 2; IMP-1 inh-1: 0; Runt-SMMHC FRET: -106

How did Cc1cc(C)n2nc3nc4c(cc3c2n1)CCCC4 do in these assays?
RanGTP-Impb inh: 5; Runt-CBFb FRET: 65*; VIM-2 inh: 11*; IMP-1 inh-1: 5.0*; Runt-CBFb TRFRET: 63*; VIM-2 inh confirm: 15*; TEM-1 counter-2: -1; IMP-1 inh conf: -1

How did O=C(Nc1cc(Cl)ccc1-n1cncn1)c1cc(F)c(F)c(F)c1F do in these assays?
RanGTP-Impb inh: 0
